Laboratory results from ChEMBL document CHEMBL1158847, “Litebamine N-homologues: preparation and anti-acetylcholinesterase activity” (J Nat Prod, 1998).

Biological target: Acetylcholinesterase (Electrophorus electricus, UniProt O42275)
Sequence (O42275 whole entry): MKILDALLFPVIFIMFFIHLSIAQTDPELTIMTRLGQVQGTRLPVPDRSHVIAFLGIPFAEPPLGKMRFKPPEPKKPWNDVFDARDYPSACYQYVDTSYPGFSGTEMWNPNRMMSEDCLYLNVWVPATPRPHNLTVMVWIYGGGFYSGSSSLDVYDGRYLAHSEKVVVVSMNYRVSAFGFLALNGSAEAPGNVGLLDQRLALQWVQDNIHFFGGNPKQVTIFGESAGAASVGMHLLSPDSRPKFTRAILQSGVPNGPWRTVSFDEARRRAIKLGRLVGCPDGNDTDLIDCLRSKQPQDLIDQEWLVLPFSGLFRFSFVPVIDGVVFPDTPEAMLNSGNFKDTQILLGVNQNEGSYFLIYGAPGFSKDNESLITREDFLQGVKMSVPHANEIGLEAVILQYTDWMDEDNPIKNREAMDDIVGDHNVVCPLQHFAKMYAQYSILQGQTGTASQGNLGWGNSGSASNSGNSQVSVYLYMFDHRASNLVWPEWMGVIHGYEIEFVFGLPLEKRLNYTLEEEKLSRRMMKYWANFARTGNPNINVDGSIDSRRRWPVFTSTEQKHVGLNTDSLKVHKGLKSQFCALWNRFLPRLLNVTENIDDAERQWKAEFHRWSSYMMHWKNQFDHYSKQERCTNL
Assay: Inhibition of electric eel AChE by colorimetric method
Conditions: not given
How it was run: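 Ellman colorimetric assay. Enzyme 0.125 U preincubated 2 min at 37 °C with test samples and DTNB 0.3 mM in 0.1 M phosphate buffer, pH 8.0. Reaction started with 0.5 mM […]. Absorbance followed at 412 nm over time. IC50 taken from dose-response curves of at least four concentrations spanning 0-90% inhibition.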
Molecule `CCCN1CCc2c(c(O)c(OC)c3c2ccc2cc(O)c(OC)cc23)C1` has an IC50 of 7.21 µM.
For `CCC[N+]1(C)CCc2c(c(O)c(OC)c3c2ccc2cc(O)c(OC)cc23)C1` (stereo not given), the IC50 was 2.79 µM.
For `CCCNCCc1cc(O)c(OC)c2c1ccc1cc(O)c(OC)cc12`, the IC50 was 107 µM.
With `CCCCNCCc1cc(O)c(OC)c2c1ccc1cc(O)c(OC)cc12` the IC50 was 111 µM.
Work on `COc1cc2c(ccc3c(CCNCC(C)C)cc(O)c(OC)c32)cc1O` yielded an IC50 of 62 µM.
For `COc1cc2c(ccc3c(CCNC(C)C)cc(O)c(OC)c32)cc1O`, the IC50 was 72 µM.
In the case of `COc1cc2c(ccc3c4c(c(O)c(OC)c32)CN(Cc2ccccc2)CC4)cc1O`, the IC50 is reported as 10.7 µM.
For `CCCCN1CCc2c(c(O)c(OC)c3c2ccc2cc(O)c(OC)cc23)C1`, the IC50 was 7.79 µM.
Work on `C=CCN1CCc2c(c(O)c(OC)c3c2ccc2cc(O)c(OC)cc23)C1` yielded an IC50 of 15.8 µM.
For `CCNCCc1cc(O)c(OC)c2c1ccc1cc(O)c(OC)cc12`, the IC50 was 27.2 µM.
Molecule `COc1cc2c(ccc3c4c(c(O)c(OC)c32)CN(C(C)C)CC4)cc1O` has an IC50 of 6.8 µM.
With `COc1cc2c(ccc3c4c(c(O)c(OC)c32)CN(CC(C)C)CC4)cc1O` the IC50 was 6.51 µM.
Molecule `CCN1CCc2c(c(O)c(OC)c3c2ccc2cc(O)c(OC)cc23)C1` has an IC50 of 14.5 µM.
`COc1cc2c(ccc3c4c(c(O)c(OC)c32)CN(C)CC4)cc1O` [LITEBAMINE] showed an IC50 of 22 µM.

Tested on: not listed separately
Assay: Antiplatelet activity against rabbit platelets assessed as inhibition of arachidonic acid-induced thromboxane B2 formation at 15 uM
Format: functional
Conditions: Oryctolagus cuniculus, Platelet
Molecule `COc1cc2c(ccc3c4c(c(O)c(OC)c32)CN(C)CC4)cc1O` [LITEBAMINE] has an inhibition at 15 µM of 77%.
